From ChEMBL document CHEMBL1144571, “ABP688, a novel selective and high affinity ligand for the labeling of mGlu5 receptors: identification, in vitro pharmacology, pharmacokinetic and biodistribution studies” (Bioorg Med Chem, 2007) come the findings set out here.

pIC50, pKd, pKi: −log10 of the molar value. Active and inactive are the calls of the source. Bounds are passed on as bounds.

Series [1] relates to Plasma. Kind of series: Drug distribution in rat plasma. Format: ADME, cell-free. In outline:
(§1)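 Fresh heparinized rat or human blood spiked with [3H]ABP688 (5–500,000 pg/mL) at 37 °C. Plasma separated by centrifugation (1500g, 10 min, 37 °C), total radioactivity counted in plasma and blood, hematocrit measured (n = 3). Plasma fraction fP (%) = (Cp/Cb)·(1−H)·100.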

Series [2] can be described thus: Volume of distribution in Wistar rat at 4 ug/kg, iv. Format: ADME, organism-based. The following applies: in vivo, 0.004 mg/kg, read-out: Vss. In outline: (§2)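 Male Wistar rats (220–250 g) given 4 µg/kg [3H]ABP688 in EtOH/5% glucose (1:99), 1 mL/kg, into the exposed femoral vein under light isoflurane. n = 3 per time point; plasma and tissues collected, total radioactivity by scintillation, parent by LC-radiodetection with unlabeled internal standard. Bi-exponential compartmental PK analysis.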

The subject of a further series is Rattus norvegicus. The experiment in a line: Drug uptake in Wistar rat at 4 ug/kg, iv. It is filed as ADME, organism-based. As to conditions: in vivo, 0.004 mg/kg. In outline:
as §2

The subject of series [3] is Brain. The experiment in a line: Drug uptake in Wistar rat brain at 4 µg/kg, iv. The following applies: in vivo.
The target in series [4] is T1, Metabotropic glutamate receptor 5 (Rattus norvegicus, UniProt P31424). The experiment in a line: Binding affinity at mGluR5 in rat brain membrane. It is filed as cell membranes. In outline:
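Rat whole-brain membranes in Na-HEPES buffer (110 mM NaCl, 1.2 mM MgCl2, 5 mM KCl, 2.5 mM CaCl2), pH 8.0. Competition against fixed 1.5 nM [3H]ABP688, equilibrated 60 min at 37 °C, then filtered on glass-fibre and counted by liquid scintillation, in triplicate. Ki derived by Cheng–Prusoff from non-linear curve fits.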

A short description of series [5]: Protein binding in rat plasma as percentage unbound. It is filed as ADME, cell-free. In outline: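 Rat or human plasma spiked with [3H]ABP688 (50–500,000 pg/mL) and ultrafiltered at 37 °C through a 30 kDa cut-off device. Radioactivity in ultrafiltrate (Cu) and in sample before filtration (Cp) counted by liquid scintillation; fu (%) = Cu/Cp·100.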
In series [6] the test system is Plasma. The experiment in a line: Drug distribution in human plasma. It is filed as ADME, cell-free. In outline: as §1
Series [7] can be described thus: Ratio of drug levels in brain to plasma in Wistar rat at 4 ug/kg, iv. It is filed as ADME, organism-based. The following applies: brain and plasma, 0.004 mg/kg. In outline: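 Male Wistar rats (220–250 g) given 4 µg/kg [³H]ABP688 iv into the surgically exposed femoral vein under slight isoflurane anaesthesia, in EtOH/glucose 5% (1:99 v/v) at 1 mL/kg. Groups of n = 3 per sampling time over about 2.5 h. Plasma and brain were taken. Total radioactivity was read by liquid scintillation, and parent compound by LC-RID with unlabelled internal standard. Values are means ± SD.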

Series [8] is described as follows: Metabolic stability assessed as intrinsic clearance in Sprague-Dawley rat liver microsomes. It is filed as ADME, Microsome. In outline:
(§3)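 Pooled liver microsomes (male Sprague-Dawley rat; mixed-gender Caucasian human), 0.2 mg protein/mL, incubated with [3H]ABP688 (0.92 µmol/L) for 40 min at 37 °C in 0.1 M sodium phosphate pH 7.4 containing 4 mM UDPGA, 1 mM β-NADPH and 5 mM MgCl2. Parent depletion tracked by on-line radio-HPLC; intrinsic clearance from parent kinetics.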

The nature of series [9]: Metabolic stability assessed as intrinsic clearance in human liver microsomes. It is filed as ADME, Microsome. In outline:
as §3

Series [10] has as its system Brain. Kind of series: Drug level in Wistar rat brain at 4 ug/kg, iv after 5 mins. It is filed as ADME, organism-based. The following applies: in vivo, 0.004 mg/kg. In outline: as §2
Series [11] concerns the target T1, Metabotropic glutamate receptor 5. The experiment in a line: Displacement of [3H]ABP688 from mGluR5 in rat brain membrane. Format: cell membranes.
Series [12] addresses T2, Metabotropic glutamate receptor 5 (Homo sapiens, UniProt P41594). Kind of series: Activity at human recombinant mGluR5 expressed in L(tk-) cells assessed as inhibition of glutamate-induced calcium release. Format: functional, cell-based.
In series [13] the target is Metabotropic glutamate receptor 1 (Homo sapiens) (UniProt Q13255). The experiment in a line: Activity at human recombinant mGluR1 expressed in L(tk-) cells assessed as basal phosphoinositol level.
Metabotropic glutamate receptor 1 (Homo sapiens), sequence (Q13255 19-1194 limits assumed): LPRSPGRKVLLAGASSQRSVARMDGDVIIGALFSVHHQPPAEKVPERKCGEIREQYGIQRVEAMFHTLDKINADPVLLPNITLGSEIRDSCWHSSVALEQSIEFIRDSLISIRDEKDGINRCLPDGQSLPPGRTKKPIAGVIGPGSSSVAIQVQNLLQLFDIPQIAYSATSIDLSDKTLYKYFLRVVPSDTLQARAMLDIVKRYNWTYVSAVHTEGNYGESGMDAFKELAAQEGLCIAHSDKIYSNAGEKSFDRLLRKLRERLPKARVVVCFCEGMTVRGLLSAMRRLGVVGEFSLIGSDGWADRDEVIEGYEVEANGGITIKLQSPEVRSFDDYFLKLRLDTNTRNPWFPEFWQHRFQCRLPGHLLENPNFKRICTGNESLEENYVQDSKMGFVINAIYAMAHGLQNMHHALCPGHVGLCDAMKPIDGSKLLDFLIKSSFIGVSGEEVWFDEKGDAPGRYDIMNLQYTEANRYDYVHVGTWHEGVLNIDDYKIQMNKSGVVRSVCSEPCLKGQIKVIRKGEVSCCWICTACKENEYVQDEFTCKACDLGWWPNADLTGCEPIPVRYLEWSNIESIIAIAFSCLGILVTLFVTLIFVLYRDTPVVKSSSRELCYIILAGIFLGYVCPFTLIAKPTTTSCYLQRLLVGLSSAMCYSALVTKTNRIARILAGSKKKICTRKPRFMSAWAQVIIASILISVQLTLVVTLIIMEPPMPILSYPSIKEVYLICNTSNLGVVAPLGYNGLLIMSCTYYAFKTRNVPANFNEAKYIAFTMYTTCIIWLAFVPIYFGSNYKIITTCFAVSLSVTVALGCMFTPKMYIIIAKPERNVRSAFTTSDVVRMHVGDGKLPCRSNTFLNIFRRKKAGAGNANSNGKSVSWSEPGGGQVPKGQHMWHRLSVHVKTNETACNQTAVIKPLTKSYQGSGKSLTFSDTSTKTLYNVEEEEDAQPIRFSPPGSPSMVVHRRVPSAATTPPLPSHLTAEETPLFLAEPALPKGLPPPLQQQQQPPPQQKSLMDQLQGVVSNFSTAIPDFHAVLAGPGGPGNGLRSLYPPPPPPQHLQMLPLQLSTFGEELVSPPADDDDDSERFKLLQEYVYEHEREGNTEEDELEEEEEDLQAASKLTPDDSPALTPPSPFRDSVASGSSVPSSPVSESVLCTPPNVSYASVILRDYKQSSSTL
In series [14] the target is T2, Metabotropic glutamate receptor 5. Kind of series: Activity at human recombinant mGluR5 expressed in L(tk-) cells assessed as inhibition of quisqualate-induced phosphoinositol accumulation. It is filed as functional, cell-based.
In series [15] the target is Metabotropic glutamate receptor 1 (Homo sapiens) (UniProt Q13255). Kind of series: Activity at human recombinant mGluR1 expressed in L(tk-) cells assessed as inhibition of quisqualate-induced phosphoinositol accumulation at 10 uM. It is filed as functional, cell-based. In outline:
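Inhibition of quisqualate (40 µM)-stimulated PI accumulation in hmGluR1-expressing cells cultured in glutamate-free DMEM (2 mM L-glutamine, proline, 10% dialyzed FCS, geneticin). Percent control ± SD, n = 3 independent determinations, each in triplicate.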

In series [16] the target is T2, Metabotropic glutamate receptor 5. Kind of series: Displacement of [3H]ABP688 from human mGluR5 receptor expressed in L (tk-) cells. Format: cell-based.
Series [17] has the same target. The experiment in a line: Displacement of [3H]M-MPEP from human mGluR5 receptor expressed in L (tk-) cells. Format: cell-based. In outline:
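Membranes from L(tk-) cells expressing recombinant human mGluR5, incubated with 2 nM [3H]-M-MPEP over a range of competitor concentrations. Non-specific binding was taken with 1 µM unlabeled M-MPEP. Readout is percent specific binding.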

T1 sequence (P31424 whole entry): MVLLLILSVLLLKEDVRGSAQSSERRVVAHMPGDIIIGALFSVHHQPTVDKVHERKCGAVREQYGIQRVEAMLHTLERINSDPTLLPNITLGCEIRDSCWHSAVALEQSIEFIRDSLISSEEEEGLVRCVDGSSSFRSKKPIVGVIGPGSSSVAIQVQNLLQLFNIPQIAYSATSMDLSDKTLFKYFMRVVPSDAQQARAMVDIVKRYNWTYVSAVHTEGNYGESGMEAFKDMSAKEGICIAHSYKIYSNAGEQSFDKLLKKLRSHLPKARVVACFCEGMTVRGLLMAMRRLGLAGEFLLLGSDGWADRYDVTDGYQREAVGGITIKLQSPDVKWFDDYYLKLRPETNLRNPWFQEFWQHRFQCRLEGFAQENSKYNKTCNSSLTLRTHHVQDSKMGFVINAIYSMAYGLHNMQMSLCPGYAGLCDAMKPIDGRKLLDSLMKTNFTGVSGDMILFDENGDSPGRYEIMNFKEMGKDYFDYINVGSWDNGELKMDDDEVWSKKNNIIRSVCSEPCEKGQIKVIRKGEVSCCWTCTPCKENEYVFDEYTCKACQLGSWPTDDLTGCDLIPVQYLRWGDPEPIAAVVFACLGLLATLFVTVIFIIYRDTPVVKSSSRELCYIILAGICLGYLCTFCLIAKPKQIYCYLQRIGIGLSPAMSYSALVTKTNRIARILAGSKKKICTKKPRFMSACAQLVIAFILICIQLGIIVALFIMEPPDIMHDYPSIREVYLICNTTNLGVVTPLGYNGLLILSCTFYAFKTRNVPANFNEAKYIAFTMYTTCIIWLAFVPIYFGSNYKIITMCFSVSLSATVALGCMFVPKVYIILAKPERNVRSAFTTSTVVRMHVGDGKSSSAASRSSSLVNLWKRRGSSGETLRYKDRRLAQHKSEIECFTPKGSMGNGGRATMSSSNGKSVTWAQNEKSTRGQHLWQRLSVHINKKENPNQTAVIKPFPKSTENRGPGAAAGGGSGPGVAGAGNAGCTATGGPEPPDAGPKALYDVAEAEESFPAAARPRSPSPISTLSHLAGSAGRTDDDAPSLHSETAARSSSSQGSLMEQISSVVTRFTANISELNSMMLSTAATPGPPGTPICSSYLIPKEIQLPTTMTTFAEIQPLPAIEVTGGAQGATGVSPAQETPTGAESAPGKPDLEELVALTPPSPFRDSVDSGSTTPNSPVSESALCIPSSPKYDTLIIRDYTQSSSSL
T2 sequence (P41594 whole entry): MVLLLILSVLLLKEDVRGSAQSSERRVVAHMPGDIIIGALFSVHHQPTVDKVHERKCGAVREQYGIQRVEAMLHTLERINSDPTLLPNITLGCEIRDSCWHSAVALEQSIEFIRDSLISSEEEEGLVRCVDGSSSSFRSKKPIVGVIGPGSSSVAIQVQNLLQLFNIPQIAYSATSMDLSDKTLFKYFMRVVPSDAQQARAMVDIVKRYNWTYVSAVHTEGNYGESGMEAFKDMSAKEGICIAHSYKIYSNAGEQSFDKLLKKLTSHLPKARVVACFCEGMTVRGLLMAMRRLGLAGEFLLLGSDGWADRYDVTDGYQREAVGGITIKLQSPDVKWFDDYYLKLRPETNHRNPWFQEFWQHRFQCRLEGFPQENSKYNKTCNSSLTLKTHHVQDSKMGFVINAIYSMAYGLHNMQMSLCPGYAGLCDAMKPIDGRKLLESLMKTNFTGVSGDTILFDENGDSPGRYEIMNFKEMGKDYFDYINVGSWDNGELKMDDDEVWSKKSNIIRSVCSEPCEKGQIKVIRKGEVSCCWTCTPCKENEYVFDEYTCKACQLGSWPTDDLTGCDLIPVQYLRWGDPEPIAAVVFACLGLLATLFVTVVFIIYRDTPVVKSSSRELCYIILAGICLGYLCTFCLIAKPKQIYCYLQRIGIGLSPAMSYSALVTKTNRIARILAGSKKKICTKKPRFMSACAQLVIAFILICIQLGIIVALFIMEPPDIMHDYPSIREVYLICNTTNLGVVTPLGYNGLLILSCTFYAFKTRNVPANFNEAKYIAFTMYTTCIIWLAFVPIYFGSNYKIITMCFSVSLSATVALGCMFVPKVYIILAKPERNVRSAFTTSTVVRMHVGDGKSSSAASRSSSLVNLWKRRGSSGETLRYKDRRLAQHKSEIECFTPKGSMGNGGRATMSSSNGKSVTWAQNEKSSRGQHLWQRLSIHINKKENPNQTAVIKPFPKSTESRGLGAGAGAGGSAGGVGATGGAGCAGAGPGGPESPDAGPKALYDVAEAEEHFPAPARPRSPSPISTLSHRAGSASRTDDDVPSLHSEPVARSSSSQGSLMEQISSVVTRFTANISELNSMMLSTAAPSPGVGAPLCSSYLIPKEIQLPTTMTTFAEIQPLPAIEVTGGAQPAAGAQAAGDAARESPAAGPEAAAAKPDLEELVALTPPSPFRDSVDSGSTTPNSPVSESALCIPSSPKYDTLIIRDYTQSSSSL

With `[3H]C([3H])([3H])O/N=C1/C=C(C#Cc2cccc(C)n2)CCC1`, the Activity with Plasma [1] is recorded as 76%; with Plasma [6], 92%; in the series with Brain [10], 21 pmol/g. The Vd in series [2] was 11 L/kg. In addition, the Drug uptake in the series with Rattus norvegicus is listed as 21 %ID; in the series with Brain [3] it was 0.8 %ID. Further, the pKd in series [4] is 8.64. The free fraction (fraction unbound) in [5] came to 0.068. In addition, the Kp in series [7] was 20. For the same molecule, the microsomal CLint in [8] and in series [9] was 150 µL/min/mg in each case.
In [11], `COc1cccc(C#Cc2cccc(C)n2)c1` [M-MPEP] gave a pKi of 7.96.
Consider `CO/N=C1/C=C(C#Cc2cccc(C)n2)CCC1`, for which the pIC50 is 8.64 in [12], 8.62 in series [14] and 8.15 in [17]. Moreover, the outcome in series [13] and in [15] was inactive. Also, the pKi in series [16] is 8.77; in [17] it was 8.46; in series [11] it was 8.74.
For `CCOC(=O)[C@]12CC1/C(=N\O)c1ccccc1O2` (some centres not stated) [CPCCOET], the values for the pKi in [16] and in [11] were less than 4.00 and less than 5.00, respectively.
